One compound from ChEMBL document CHEMBL1153250, “Discovery and SAR of novel, potent and selective hexahydrobenzonaphthyridinone inhibitors of poly(ADP-ribose)polymerase-1 (PARP-1)” (Bioorg Med Chem Lett, 2010) can be followed below.

Each structure is given as a SMILES string.

The target in data set [1] is T1, Poly [ADP-ribose] polymerase 1 (Homo sapiens, UniProt P09874). Nature of the data set: Inhibition of human PARP1 by scintillation proximity assay. For orientation: SPA uses beads or plates that emit light when radiolabelled molecules are held near them.
Data set [2] concerns the target Voltage-gated inwardly rectifying potassium channel KCNH2 (Homo sapiens, UniProt Q12809). Nature of the data set: Binding affinity to potassium channel IKr at 10 uM.
Data set [3] has as its target T2, Protein mono-ADP-ribosyltransferase PARP3 (Homo sapiens, UniProt Q9Y6F1).
T2 sequence (Q9Y6F1 whole entry): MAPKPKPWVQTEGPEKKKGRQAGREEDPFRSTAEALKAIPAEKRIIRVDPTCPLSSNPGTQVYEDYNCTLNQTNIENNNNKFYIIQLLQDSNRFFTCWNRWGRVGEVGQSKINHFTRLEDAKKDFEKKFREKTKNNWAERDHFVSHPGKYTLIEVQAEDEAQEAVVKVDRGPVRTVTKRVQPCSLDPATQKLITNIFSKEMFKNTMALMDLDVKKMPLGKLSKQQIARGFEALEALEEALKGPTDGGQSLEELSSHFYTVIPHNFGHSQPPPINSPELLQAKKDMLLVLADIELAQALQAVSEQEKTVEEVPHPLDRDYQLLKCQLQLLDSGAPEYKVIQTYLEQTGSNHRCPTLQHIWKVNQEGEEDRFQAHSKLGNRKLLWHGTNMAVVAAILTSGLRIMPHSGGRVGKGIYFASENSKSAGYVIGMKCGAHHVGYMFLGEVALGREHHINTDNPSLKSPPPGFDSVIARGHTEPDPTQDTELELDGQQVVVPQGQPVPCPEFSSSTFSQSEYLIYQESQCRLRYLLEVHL
Briefly: Inhibition of PARP3.

Data set [4] relates to Rattus norvegicus. Nature of the data set: Volume of distribution in rat at 3 mg/kg, iv and po. It counts as ADME, organism-based. Set-up: dose 3 mg/kg, route oral. As to conditions: in vivo; call rule not given here. The gist of the method:
(§1)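 Rats received the compound both intravenously and orally, each at 3 mg/kg. Reported PK parameters are half-life (h), volume of distribution (L/kg), clearance (ml/min/kg), oral bioavailability (%F) and oral AUC (μM h).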

In data set [5] the target is T3, Poly [ADP-ribose] polymerase tankyrase-1 (Homo sapiens, UniProt O95271).
T3 sequence (O95271 whole entry): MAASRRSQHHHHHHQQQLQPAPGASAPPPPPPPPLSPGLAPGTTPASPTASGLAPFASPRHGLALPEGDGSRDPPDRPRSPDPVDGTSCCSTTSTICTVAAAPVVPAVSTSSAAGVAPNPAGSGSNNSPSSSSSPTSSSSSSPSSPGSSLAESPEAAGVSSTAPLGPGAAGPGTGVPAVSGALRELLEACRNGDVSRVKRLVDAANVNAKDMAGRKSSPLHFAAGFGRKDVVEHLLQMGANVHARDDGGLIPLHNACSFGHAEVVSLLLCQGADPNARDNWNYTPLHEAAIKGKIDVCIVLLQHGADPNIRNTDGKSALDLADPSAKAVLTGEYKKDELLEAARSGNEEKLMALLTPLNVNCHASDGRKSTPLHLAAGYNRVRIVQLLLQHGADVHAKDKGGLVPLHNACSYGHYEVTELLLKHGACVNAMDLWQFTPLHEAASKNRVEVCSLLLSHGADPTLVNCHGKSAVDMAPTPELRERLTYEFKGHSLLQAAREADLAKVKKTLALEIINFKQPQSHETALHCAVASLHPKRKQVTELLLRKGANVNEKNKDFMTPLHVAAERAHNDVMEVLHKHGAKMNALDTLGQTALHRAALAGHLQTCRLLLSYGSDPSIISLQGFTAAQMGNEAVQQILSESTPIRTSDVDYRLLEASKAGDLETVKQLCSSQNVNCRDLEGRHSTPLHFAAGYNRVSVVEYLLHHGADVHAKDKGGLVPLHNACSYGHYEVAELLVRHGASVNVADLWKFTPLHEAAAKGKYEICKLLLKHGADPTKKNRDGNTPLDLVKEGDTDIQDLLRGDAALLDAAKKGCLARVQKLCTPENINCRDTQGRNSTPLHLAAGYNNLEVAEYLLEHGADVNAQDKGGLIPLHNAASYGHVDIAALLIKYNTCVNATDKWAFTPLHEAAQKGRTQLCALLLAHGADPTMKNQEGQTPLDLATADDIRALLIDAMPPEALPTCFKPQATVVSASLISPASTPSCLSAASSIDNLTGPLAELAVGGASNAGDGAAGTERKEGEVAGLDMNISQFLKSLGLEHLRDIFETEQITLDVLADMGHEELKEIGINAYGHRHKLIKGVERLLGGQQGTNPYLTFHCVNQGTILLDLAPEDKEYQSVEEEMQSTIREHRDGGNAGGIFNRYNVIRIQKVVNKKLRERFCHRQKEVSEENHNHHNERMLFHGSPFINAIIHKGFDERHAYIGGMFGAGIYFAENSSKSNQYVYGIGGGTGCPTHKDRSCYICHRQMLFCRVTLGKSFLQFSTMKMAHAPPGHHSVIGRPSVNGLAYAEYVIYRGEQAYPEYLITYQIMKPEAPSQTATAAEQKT
Briefly: Inhibition of Tankyrase 1.

A short description of data set [6]: Intrinsic clearance in rat liver microsomes. In kind it is ADME, Microsome. Background: Liver microsomes are vesicles of endoplasmic reticulum, rich in cytochrome P450 enzymes.
In data set [7] the target is Poly [ADP-ribose] polymerase 2 (Homo sapiens, UniProt Q9UGN5). Briefly: Inhibition of PARP2.
Data set [8] can be described thus: AUC in rat at 3 mg/kg, po. In kind it is ADME, organism-based. Set-up: dose 3 mg/kg, route oral. The settings on record: plasma. The gist of the method:
as §1

Data set [9] is described as follows: Half life in rat at 3 mg/kg, iv and po. Set-up: dose 3 mg/kg, route oral. In kind it is ADME, organism-based. The settings on record: in vivo. An outline of the steps: as §1
Data set [10] concerns the target Protein mono-ADP-ribosyltransferase PARP4 (Homo sapiens, UniProt Q9UKK3). Nature of the data set: Inhibition of VPARP.
A short description of data set [11]: Oral bioavailability in rat at 3 mg/kg. In kind it is ADME, organism-based. As to conditions: in vivo. An outline of the steps:
as §1

A short description of data set [12]: Inhibition of Cytochrome P450 at 10 uM. In kind it is ADME.
In data set [13] the target is T1, Poly [ADP-ribose] polymerase 1. Briefly: Inhibition of PARP1 in human HeLa cells assessed as inhibition of hydrogen peroxide-induced poly(ADP-ribosyl)ation. It counts as cell-based.

T1 sequence (P09874 whole entry): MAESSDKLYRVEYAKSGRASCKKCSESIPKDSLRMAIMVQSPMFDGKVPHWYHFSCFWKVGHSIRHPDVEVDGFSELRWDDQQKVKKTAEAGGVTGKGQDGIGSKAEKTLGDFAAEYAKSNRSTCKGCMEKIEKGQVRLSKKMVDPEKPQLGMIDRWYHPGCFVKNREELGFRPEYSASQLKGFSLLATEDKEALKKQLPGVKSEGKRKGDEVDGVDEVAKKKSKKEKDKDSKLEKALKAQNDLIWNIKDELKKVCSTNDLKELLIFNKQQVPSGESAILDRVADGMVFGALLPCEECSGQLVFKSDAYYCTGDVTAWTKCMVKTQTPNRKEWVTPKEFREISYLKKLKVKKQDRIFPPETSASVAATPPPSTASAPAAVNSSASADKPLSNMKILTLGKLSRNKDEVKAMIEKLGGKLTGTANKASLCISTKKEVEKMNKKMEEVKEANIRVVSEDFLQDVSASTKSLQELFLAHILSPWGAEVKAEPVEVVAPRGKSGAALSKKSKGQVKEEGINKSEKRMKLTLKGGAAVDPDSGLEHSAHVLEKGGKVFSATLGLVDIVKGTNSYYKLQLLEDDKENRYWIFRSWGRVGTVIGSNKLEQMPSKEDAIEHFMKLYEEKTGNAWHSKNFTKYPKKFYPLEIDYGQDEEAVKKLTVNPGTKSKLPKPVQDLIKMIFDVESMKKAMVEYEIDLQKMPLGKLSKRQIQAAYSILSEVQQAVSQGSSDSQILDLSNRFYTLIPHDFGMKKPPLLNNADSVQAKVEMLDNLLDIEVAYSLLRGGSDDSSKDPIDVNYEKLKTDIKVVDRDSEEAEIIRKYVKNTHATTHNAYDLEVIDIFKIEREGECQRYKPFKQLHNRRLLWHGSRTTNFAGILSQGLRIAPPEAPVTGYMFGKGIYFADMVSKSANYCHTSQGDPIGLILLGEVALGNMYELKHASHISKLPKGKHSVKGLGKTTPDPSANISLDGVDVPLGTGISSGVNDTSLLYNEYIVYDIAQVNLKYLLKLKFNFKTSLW
Chain of Poly [ADP-ribose] polymerase 2 (Q9UGN5 whole entry): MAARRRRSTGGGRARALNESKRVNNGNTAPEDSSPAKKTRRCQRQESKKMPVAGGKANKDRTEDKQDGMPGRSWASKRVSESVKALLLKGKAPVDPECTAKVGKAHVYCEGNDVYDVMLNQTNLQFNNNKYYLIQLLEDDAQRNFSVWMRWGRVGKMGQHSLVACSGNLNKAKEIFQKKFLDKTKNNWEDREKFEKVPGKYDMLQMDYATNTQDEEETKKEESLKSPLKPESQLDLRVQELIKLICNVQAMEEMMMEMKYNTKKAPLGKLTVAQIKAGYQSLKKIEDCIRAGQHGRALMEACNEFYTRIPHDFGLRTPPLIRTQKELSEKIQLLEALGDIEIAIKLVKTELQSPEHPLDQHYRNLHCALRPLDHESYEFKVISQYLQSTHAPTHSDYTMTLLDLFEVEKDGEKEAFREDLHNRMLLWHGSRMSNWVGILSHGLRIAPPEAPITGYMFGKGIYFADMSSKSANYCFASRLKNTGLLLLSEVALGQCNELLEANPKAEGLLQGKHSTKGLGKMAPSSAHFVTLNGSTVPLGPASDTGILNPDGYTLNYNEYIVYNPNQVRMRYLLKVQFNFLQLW
Chain of Protein mono-ADP-ribosyltransferase PARP4 (Q9UKK3 whole entry): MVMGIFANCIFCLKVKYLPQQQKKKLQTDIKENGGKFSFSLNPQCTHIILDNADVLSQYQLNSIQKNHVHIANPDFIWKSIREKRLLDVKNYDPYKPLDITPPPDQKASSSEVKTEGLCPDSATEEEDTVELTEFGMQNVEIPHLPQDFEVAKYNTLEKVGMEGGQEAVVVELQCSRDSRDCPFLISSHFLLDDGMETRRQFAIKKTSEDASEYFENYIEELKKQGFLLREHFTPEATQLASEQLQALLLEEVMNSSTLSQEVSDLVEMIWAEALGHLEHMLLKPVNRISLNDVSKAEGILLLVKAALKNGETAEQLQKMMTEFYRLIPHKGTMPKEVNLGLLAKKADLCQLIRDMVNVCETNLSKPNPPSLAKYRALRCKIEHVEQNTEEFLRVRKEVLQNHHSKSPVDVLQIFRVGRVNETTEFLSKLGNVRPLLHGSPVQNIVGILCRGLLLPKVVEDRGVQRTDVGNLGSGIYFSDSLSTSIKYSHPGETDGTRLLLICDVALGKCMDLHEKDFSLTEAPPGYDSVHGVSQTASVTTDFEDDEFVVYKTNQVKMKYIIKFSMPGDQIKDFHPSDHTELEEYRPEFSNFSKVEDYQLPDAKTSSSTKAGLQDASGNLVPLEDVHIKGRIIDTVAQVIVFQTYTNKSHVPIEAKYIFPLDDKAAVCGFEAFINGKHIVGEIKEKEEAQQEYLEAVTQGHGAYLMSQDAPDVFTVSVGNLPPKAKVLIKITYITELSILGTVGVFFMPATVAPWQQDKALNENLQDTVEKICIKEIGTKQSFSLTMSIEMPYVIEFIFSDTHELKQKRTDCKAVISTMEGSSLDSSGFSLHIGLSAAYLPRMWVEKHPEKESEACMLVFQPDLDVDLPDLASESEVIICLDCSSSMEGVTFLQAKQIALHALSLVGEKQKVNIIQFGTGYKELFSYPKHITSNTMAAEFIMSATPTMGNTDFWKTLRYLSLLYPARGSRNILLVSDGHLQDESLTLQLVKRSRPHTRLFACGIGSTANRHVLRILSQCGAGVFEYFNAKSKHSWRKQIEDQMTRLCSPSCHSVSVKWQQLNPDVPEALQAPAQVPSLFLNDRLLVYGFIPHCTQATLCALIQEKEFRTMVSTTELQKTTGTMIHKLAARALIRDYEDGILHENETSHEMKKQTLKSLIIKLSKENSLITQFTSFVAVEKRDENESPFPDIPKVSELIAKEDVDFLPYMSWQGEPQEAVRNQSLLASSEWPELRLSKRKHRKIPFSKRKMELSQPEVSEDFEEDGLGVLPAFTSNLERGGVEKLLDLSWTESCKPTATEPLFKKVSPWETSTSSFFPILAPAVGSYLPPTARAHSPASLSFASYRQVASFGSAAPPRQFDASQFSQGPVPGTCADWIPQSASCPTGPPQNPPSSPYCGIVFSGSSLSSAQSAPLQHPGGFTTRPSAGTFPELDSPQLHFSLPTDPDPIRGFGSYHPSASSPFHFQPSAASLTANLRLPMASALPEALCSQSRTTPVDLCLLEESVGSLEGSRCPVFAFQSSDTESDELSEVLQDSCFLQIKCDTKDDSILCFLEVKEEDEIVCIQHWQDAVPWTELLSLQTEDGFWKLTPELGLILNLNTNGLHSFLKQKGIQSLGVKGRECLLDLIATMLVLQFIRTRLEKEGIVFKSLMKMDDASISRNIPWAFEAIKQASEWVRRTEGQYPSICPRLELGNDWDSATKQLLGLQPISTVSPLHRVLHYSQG
Chain of Voltage-gated inwardly rectifying potassium channel KCNH2 (Q12809 whole entry): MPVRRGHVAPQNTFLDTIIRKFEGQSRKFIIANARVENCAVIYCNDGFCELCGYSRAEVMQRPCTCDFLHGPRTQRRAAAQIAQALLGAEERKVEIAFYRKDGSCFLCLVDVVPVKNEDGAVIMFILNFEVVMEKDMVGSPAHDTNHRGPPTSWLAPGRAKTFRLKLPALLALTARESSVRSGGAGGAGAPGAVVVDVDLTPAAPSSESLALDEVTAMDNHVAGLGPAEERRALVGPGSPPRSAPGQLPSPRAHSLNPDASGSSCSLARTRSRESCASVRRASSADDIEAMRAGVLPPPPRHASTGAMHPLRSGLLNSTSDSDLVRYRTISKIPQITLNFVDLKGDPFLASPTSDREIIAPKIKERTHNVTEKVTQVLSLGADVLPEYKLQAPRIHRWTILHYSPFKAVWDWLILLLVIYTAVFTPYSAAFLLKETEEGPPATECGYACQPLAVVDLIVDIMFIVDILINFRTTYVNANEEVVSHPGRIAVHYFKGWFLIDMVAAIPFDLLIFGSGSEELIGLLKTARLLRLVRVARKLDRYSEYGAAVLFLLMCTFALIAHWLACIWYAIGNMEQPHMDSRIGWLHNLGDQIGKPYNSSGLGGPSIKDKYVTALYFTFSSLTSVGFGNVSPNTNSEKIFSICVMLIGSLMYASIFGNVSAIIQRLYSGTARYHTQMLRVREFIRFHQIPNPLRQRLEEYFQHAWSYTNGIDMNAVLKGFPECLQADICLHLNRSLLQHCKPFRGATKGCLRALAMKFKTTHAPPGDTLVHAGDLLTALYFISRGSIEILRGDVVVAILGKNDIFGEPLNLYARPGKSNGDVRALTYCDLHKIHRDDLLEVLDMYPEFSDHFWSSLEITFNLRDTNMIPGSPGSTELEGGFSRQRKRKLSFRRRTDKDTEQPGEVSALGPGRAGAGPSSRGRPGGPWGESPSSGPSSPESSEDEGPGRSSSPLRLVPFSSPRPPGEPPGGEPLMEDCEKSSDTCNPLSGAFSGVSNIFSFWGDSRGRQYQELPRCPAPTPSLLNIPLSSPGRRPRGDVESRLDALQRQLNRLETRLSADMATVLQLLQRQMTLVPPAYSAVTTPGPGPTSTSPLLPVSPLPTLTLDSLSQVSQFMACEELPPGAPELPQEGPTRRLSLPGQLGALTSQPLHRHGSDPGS

Usually IC50 stands for the concentration that gives 50% inhibition. Lower therefore signals greater potency in that assay. By microsomal CLint is commonly meant a measure of how fast metabolising enzymes remove a compound, apart from limits set by blood flow. Usually AUC stands for concentration integrated over time. Lower therefore signals low exposure. As a reminder, the half-life is the time in which the quantity being followed falls by half. Read a high half-life as slow loss. Broadly, the bioavailability is the share of a dose that reaches the circulation, judged against a reference dose that is usually intravenous. Low readings indicate little systemic uptake, high ones much systemic uptake. The term EC50 denotes the concentration needed to bring the measured effect to its halfway point. On to `O=C1NCC2c3c(cccc31)CCN2C(=O)Cc1cccnc1` (stereo not drawn), for which the IC50 is 1 nM in data set [1]; 50 nM in [3]; 3500 nM in data set [5]; 1 nM in data set [7]; 440 nM in [10]. Moreover, the Activity entry in data set [2] and in data set [12] was “Not Active” each time. The same compound returned a Vd in data set [4] of 3 L/kg. The compound further came in with a microsomal CLint in [6] of 3 µL/min/mg. For the same compound, in data set [8], the AUC worked out at 2.3 µM·h. The compound further had a half-life in data set [9] of 1.7 h. In [11], this compound displayed a bioavailability of 51%. For the same compound, the EC50 in data set [13] was determined as 360 nM.
